# Assay results taken from ChEMBL document CHEMBL5108036, “A concise SAR-analysis of antimicrobial cationic amphipathic barbiturates for an improved activity-toxicity profile” (Eur J Med Chem, 2022).
# Active and inactive are the calls of the source. The rule behind the calls is not given here.
# Key:
# Staphylococcus aureus = experiment: Antibacterial activity against Staphylococcus aureus ATCC 9144 incubated for 48 hrs and measured by broth microdilution assay; type: functional
# Procedure, shortened: (§1)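 MICs in µg/mL were measured against the reference strains S. aureus ATCC 9144, B. subtilis 168, E. coli ATCC 25922 and P. aeruginosa ATCC 27853. Compounds were tested as di-TFA salts.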
# Bacillus subtilis [1] = experiment: Antibacterial activity against Bacillus subtilis 168 incubated for 48 hrs and measured by broth microdilution assay; type: functional; procedure, shortened: as §1
# Escherichia coli [2] = experiment: Antibacterial activity against Escherichia coli ATCC 25922 incubated for 48 hrs and measured by broth microdilution assay; type: functional; procedure, shortened: as §1
# Pseudomonas aeruginosa = experiment: Antibacterial activity against Pseudomonas aeruginosa ATCC 27853 incubated for 48 hrs and measured by broth microdilution assay; type: functional; procedure, shortened: as §1
# [3] = (§2) Hemolytic activity in human RBC measured after 1 hr by microplate reader method; type: toxicity, cell-based, Erythrocyte; conditions: human, human red blood cells (erythrocytes)
# Procedure, shortened: (§3)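 Human red blood cell lysis was used as the cytotoxicity read-out, expressed as EC50 in µg/mL. The highest concentration tested was 500 µM. Compounds were tested as di-TFA salts.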
# [4] = Selectivity index, ratio HC50 for hemolytic activity in human RBC to MIC for antibacterial activity against Staphylococcus aureus ATCC 9144; type: toxicity; conditions: human red blood cells (erythrocytes)
# Procedure, shortened: (§4)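 SI is the ratio of RBC lysis EC50 to MIC for each reference strain.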
# [5] = Selectivity index, ratio HC50 for hemolytic activity in human RBC to MIC for antibacterial activity against Bacillus subtilis 168; type: toxicity; conditions: human red blood cells (erythrocytes); procedure, shortened: as §4
# [6] = Selectivity index, ratio HC50 for hemolytic activity in human RBC to MIC for antibacterial activity against Escherichia coli ATCC 25922; type: toxicity; conditions: human red blood cells (erythrocytes); procedure, shortened: as §4
# [7] = Selectivity index, ratio HC50 for hemolytic activity in human RBC to MIC for antibacterial activity against Pseudomonas aeruginosa ATCC 27853; type: toxicity; conditions: human red blood cells (erythrocytes); procedure, shortened: as §4
# Bacillus subtilis [8] = experiment: Antibacterial activity against Bacillus subtilis 168 (ATCC 23857) expressing lux operon in sacA locus (PliaG) assessed as decrease in bacterial viability at 3.2 to 51.2 ug/ml; type: functional, organism-based; conditions: dose 3.2-51.2 µg/ml
# Procedure, shortened: (§5)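 Biosensor strains (B. subtilis 168; E. coli K12) carry the Photorhabdus luminescens lux operon, so no substrate is added. Cell suspension, about 100-fold denser than in the MIC assay, was added to the analytes. Light was read every second for 180 s, normalized to an untreated water control and reported as RLU. At least three independent experiments were run.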
# Bacillus subtilis [9] = experiment: Disruption of inner membrane integrity in Bacillus subtilis 168 (ATCC 23857) at 1.56 to 50 ug/ml measured by luciferase based bioluminescence assay; type: functional, organism-based; conditions: dose 1.56-50 µg/ml
# Procedure, shortened: (§6)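 Membrane integrity was read with click beetle lucGR luciferase biosensor strains. Cell suspension containing 1 mM D-luciferin was added to the analytes. Luminescence was read every second for 180 s, normalized to an untreated water control and reported as RLU. At least three independent experiments were run.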
# Escherichia coli [10] = experiment: Antibacterial activity against Escherichia coli K12 (ATCC MC1061) transfected with pCGLS-1 assessed as decrease in bacterial viability at 3.2 to 51.2 ug/ml; type: functional, organism-based; conditions: dose 3.2-51.2 µg/ml; procedure, shortened: as §5
# Escherichia coli [11] = experiment: Disruption of inner membrane integrity in Escherichia coli K12 (ATCC MC1061) transfected with pCGLS-1 at 6.4 to 12.8 times MIC measured by luciferase based bioluminescence assay; type: functional, organism-based; conditions: DDE = dose-dependent effect; procedure, shortened: as §6
# Escherichia coli [12] = experiment: Disruption of outer membrane integrity in Escherichia coli K12 (ATCC MC1061) transfected with pCGLS-1 at 3.2 ug/ml measured by NPN based fluorescence assay; type: functional, organism-based; conditions: dose 3.2 µg/ml, DDE = dose-dependent effect
# Procedure, shortened: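 E. coli K12 outer membrane permeability was measured by 1-N-phenylnaphthylamine uptake. Cell suspension with 20 µM NPN was added to the analytes. Fluorescence was read every second for 180 s, normalized to an untreated water control and reported as RFU. At least three independent experiments were run.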
# Escherichia coli [13] = experiment: Antibacterial activity against in Escherichia coli K12 (ATCC MC1061) transfected with pCGLS-1 assessed as decrease in cell viability at 25.6 to 51.2 ug/ml measured by NPN based fluorescence assay; type: functional, organism-based; conditions: dose 25.6-51.2 µg/ml
# Procedure, shortened: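 At the end of the NPN outer membrane assay in E. coli K12, a 10 µL sample was spotted on an agar plate to assess bacterial viability.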
# Erythrocyte = experiment: as §2; type: toxicity, cell-based; conditions: erythrocyte; procedure, shortened: as §3
# [14] = Solubility in pure water; type: physicochemical
# Bacillus subtilis [15] = experiment: Disruption of inner membrane integrity in Bacillus subtilis 168 ATCC 23857 measured by luciferase based bioluminescence assay; type: functional
# Procedure, shortened: (§7)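 Biosensor strains express click-beetle luciferase (lucGR), whose light output needs externally added D-luciferin; light rises when a damaged membrane lets substrate in. Cell suspension with 1 mM D-luciferin is added to the analytes, and luminescence is read every second for 180 s. Signal is normalized to an untreated water control. Cell density is about 100-fold that of the MIC assay, with at least three independent experiments.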
# Escherichia coli [16] = experiment: Disruption of inner membrane integrity in Escherichia coli K12 (ATCC MC1061) transfected with pCGLS-1 measured by luciferase based bioluminescence assay; type: functional; procedure, shortened: as §7
Compound,MIC (Staphylococcus aureus) [µg/mL],MIC (Bacillus subtilis [1]) [µg/mL],MIC (Escherichia coli [2]) [µg/mL],MIC (Pseudomonas aeruginosa) [µg/mL],EC50 at 1 h [3] [µg/mL],selectivity ratio [4],selectivity ratio [5],selectivity ratio [6],selectivity ratio [7],Activity (Bacillus subtilis [8]),Activity (Bacillus subtilis [9]),Activity (Escherichia coli [10]),Activity (Escherichia coli [11]),Activity (Escherichia coli [12]),Activity (Escherichia coli [13]),EC50 (Erythrocyte) [µg/mL],solubility [14] [µg/mL],MIC (Bacillus subtilis [15]) [µg/mL],MIC (Escherichia coli [16]) [µg/mL]
N=C(N)NCCCCN1C(=O)N(CCCCNC(=N)N)C(=O)C(Cc2ccc(C(F)(F)F)cc2)(Cc2cc(Br)cc(Br)c2)C1=O.O=C(O)C(F)(F)F.O=C(O)C(F)(F)F (configuration not stated),2,4,2,16,161,81,40,81,10,Active,Active,Active,Dde,Dde,Active,–,–,–,–
N=C(N)NCCCN1C(=O)N(CCCNC(=N)N)C(=O)C(Cc2cc(C(F)(F)F)cc(C(F)(F)F)c2)(Cc2cc(C(F)(F)F)cc(C(F)(F)F)c2)C1=O.O=C(O)C(F)(F)F.O=C(O)C(F)(F)F,4,2,8,16,–,111,222,56,28,–,–,–,–,–,–,445,< 1000,–,–
N=C(NCCCCCCNC(=N)NC(=N)Nc1ccc(Cl)cc1)NC(=N)Nc1ccc(Cl)cc1 [CHLORHEXIDINE],–,–,–,–,–,–,–,–,–,–,–,–,–,–,–,–,–,1.5,1.5
